Assay results reported in ChEMBL document CHEMBL3120102, “Structure-based design, synthesis and biological evaluation of novel anthra[1,2-d]imidazole-6,11-dione homologues as potential antitumor agents” (2013).

Key:
Type in all cases: functional
NCI-H460 = assay: Cytotoxicity against human NCI-H460 cells assessed as growth inhibition after 48 hrs by SRB assay
Procedure, shortened: (§1)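 NCI 60-cell-line screen, five-dose stage: each cell line exposed for 48 h to five concentrations spanning five log steps; cellular protein measured by sulforhodamine B colorimetry. A time-zero cell control and plates without drug are used to derive GI50, TGI and LC50 from log-concentration dose-response curves.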

RPMI-8226 = assay: Cytotoxicity against human RPMI8226 cells assessed as growth inhibition after 48 hrs by SRB assay; procedure, shortened: as §1
HT-29 = assay: Cytotoxicity against human HT-29 cells assessed as cell growth at 10 uM after 48 hrs by SRB assay; conditions: HT-29, 48 h, read-out: Activity
CCRF-CEM = assay: Cytotoxicity against human CCRF-CEM cells assessed as growth inhibition after 48 hrs by SRB assay
Procedure, shortened: (§2)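 NCI 60-cell-line five-dose screen at […]. Drug exposure was 48 h, followed by sulforhodamine B protein staining. GI50, TGI and LC50 were calculated against a time-zero control and untreated plates, with dose–response curves plotted from log10 concentration.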

786-0 = assay: Cytotoxicity against human 786-0 cells assessed as growth inhibition after 48 hrs by SRB assay; procedure, shortened: as §2
SN12C = assay: Cytotoxicity against human SN12C cells assessed as growth inhibition after 48 hrs by SRB assay
Procedure, shortened: (§3)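 NCI 60-cell-line screen, two stages. Five-dose testing at […]. Cellular protein measured by sulforhodamine B colorimetry after 48 h drug exposure. A time-zero control and drug-free plates are used to derive GI50, TGI and LC50 from dose-response curves plotted as log10 concentration per cell line.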

[1] = (§4) Cytotoxicity against human NCI-ADR-RES cells assessed as growth inhibition after 48 hrs by SRB assay; procedure, shortened: as §1
NCI/ADR-RES = assay: as §4; procedure, shortened: as §1
M14 = assay: Cytotoxicity against human M14 cells assessed as growth inhibition after 48 hrs by SRB assay; procedure, shortened: as §2
OVCAR-3 = assay: Cytotoxicity against human OVCAR3 cells assessed as growth inhibition after 48 hrs by SRB assay; procedure, shortened: as §1
[2] = Cytotoxicity against human Hs578T cells assessed as cell growth at 10 uM after 48 hrs by SRB assay; conditions: Hs-578T, read-out: Activity
BT-549 = assay: Cytotoxicity against human BT549 cells assessed as growth inhibition after 48 hrs by SRB assay; procedure, shortened: as §2
UACC-62 = assay: Cytotoxicity against human UACC62 cells assessed as growth inhibition after 48 hrs by SRB assay; procedure, shortened: as §3
RXF 393 = assay: Cytotoxicity against human RXF393 cells assessed as growth inhibition after 48 hrs by SRB assay; procedure, shortened: as §1
SF-539 = assay: Cytotoxicity against human SF539 cells assessed as growth inhibition after 48 hrs by SRB assay; procedure, shortened: as §1
NCI-H322M = assay: Cytotoxicity against human NCI-H322M cells assessed as growth inhibition after 48 hrs by SRB assay; procedure, shortened: as §1
DU-145 = assay: Cytotoxicity against human DU145 cells assessed as growth inhibition after 48 hrs by SRB assay; procedure, shortened: as §2
OVCAR-5 = assay: (§5) Cytotoxicity against human OVCAR5 cells assessed as growth inhibition after 48 hrs by SRB assay; procedure, shortened: as §1
[3] = as §5; conditions: OVCAR-5, 48 h; procedure, shortened: as §1
HCT-15 = assay: Cytotoxicity against human HCT15 cells assessed as growth inhibition after 48 hrs by SRB assay; procedure, shortened: as §2
[4] = (§6) Cytotoxicity against human OVCAR4 cells assessed as growth inhibition after 48 hrs by SRB assay; conditions: OVCAR-4, 48 h; procedure, shortened: as §1
OVCAR-4 = assay: as §6; procedure, shortened: as §1
UO-31 = assay: (§7) Cytotoxicity against human UO31 cells assessed as growth inhibition after 48 hrs by SRB assay; procedure, shortened: as §3
[5] = as §7; conditions: UO-31, 48 h; procedure, shortened: as §3
NCI-H23 = assay: Cytotoxicity against human NCI-H23 cells assessed as growth inhibition after 48 hrs by SRB assay; procedure, shortened: as §1
SF-268 = assay: Cytotoxicity against human SF268 cells assessed as growth inhibition after 48 hrs by SRB assay; procedure, shortened: as §1
A498 = assay: Cytotoxicity against human A498 cells assessed as growth inhibition after 48 hrs by SRB assay; procedure, shortened: as §2
SF-295 = assay: Cytotoxicity against human SF295 cells assessed as growth inhibition after 48 hrs by SRB assay; procedure, shortened: as §1

In the case of `CCCSc1nc2ccc3c(c2[nH]1)C(=O)c1ccccc1C3=O`, the “growth inhibition (GI)” value (NCI-H460) is reported as “Dose-dependent effect”, the GI50 (NCI-H460; NCI-H460, 48 h) is reported as 44.7 µM and the LC50 (NCI-H460; NCI-H460, 48 h) is reported as > 100 µM. For the same molecule, the TGI (NCI-H460; NCI-H460, 48 h) was > 100 µM, the “growth inhibition (GI)” value (RPMI-8226) was “Dose-dependent effect” and the GI50 (RPMI-8226; RPMI-8226, 48 h) was > 100 µM. The LC50 (concentration causing 50% net cell kill) (RPMI-8226; RPMI-8226, 48 h) was > 100 µM, the TGI (RPMI-8226; RPMI-8226, 48 h) was > 100 µM and the growth at 10 µM (HT-29) was 75.1%. For the same molecule, the GI50 (CCRF-CEM) was > 100 µM, the LC50 (CCRF-CEM) was > 100 µM and the TGI (CCRF-CEM) was > 100 µM. The “growth inhibition (GI)” value (CCRF-CEM) was “Dose-dependent effect”, the “growth inhibition (GI)” value (786-0) was “Dose-dependent effect” and the GI50 (786-0; 786-0, 48 h) was 2.13 µM. The LC50 (concentration causing 50% net cell kill) (786-0; 786-0, 48 h) was 9.04 µM, the TGI (786-0; 786-0, 48 h) was 4.39 µM and the GI50 (SN12C) was 14 µM. The TGI (SN12C) was > 100 µM, the “growth inhibition (GI)” value (SN12C) was “Dose-dependent effect” and the CC50 (SN12C; read-out: LC50 (the source's name)) was > 100 µM. The GI50 [1] was 2.37 µM, the LC50 (concentration causing 50% net cell kill) [1] was > 100 µM and the TGI [1] was > 100 µM. For the same molecule, the “growth inhibition (GI)” value (NCI/ADR-RES) was “Dose-dependent effect”, the “growth inhibition (GI)” value (M14) was “Dose-dependent effect” and the GI50 (M14; M14, 48 h) was > 100 µM. The LC50 (M14; M14, 48 h) was > 100 µM, the TGI (M14; M14, 48 h) was > 100 µM and the “growth inhibition (GI)” value (OVCAR-3) was “Dose-dependent effect”. For the same molecule, the GI50 (OVCAR-3; OVCAR-3, 48 h) was 3.97 µM, the LC50 (50% lethal concentration) (OVCAR-3; OVCAR-3, 48 h) was > 100 µM and the TGI (OVCAR-3; OVCAR-3, 48 h) was 37.6 µM. For the same molecule, the growth at 10 µM [2] was 33.3%, the “growth inhibition (GI)” value (BT-549) was “Dose-dependent effect” and the GI50 (BT-549; BT-549, 48 h) was 33.4 µM. The LC50 (concentration killing 50% of cells) (BT-549; BT-549, 48 h) was > 100 µM, the TGI (BT-549; BT-549, 48 h) was > 100 µM and the “growth inhibition (GI)” value (UACC-62) was “Dose-dependent effect”. For the same molecule, the GI50 (UACC-62; UACC-62, 48 h) was 5.78 µM, the LC50 (UACC-62; UACC-62, 48 h) was > 100 µM and the TGI (UACC-62; UACC-62, 48 h) was > 100 µM. The “growth inhibition (GI)” value (RXF 393) was “Dose-dependent effect”, the GI50 (RXF 393; RXF 393, 48 h) was 2.65 µM and the TGI (RXF 393; RXF 393, 48 h) was 8.1 µM. The CC50 (RXF 393; RXF 393, 48 h, read-out: LC50 (the source's name)) was > 100 µM, the “growth inhibition (GI)” value (SF-539) was “Dose-dependent effect” and the GI50 (SF-539; SF-539, 48 h) was 3.07 µM. The TGI (SF-539; SF-539, 48 h) was 32 µM, the CC50 (SF-539; SF-539, 48 h, read-out: LC50 (the source's name)) was > 100 µM and the GI50 (NCI-H322M) was > 100 µM. For the same molecule, the LC50 (concentration killing 50% of cells relative to time zero) (NCI-H322M) was > 100 µM, the TGI (NCI-H322M) was > 100 µM and the “growth inhibition (GI)” value (NCI-H322M) was “Dose-dependent effect”. For the same molecule, the “growth inhibition (GI)” value (DU-145) was “Dose-dependent effect”, the GI50 (DU-145; DU-145, 48 h) was > 100 µM and the TGI (DU-145; DU-145, 48 h) was > 100 µM. The CC50 (DU-145; DU-145, 48 h, read-out: LC50 (the source's name)) was > 100 µM, the “growth inhibition (GI)” value (OVCAR-5) was “Dose-dependent effect” and the GI50 [3] was 58.1 µM. The LC50 [3] was > 100 µM, the TGI [3] was > 100 µM and the “growth inhibition (GI)” value (HCT-15) was “Dose-dependent effect”. The GI50 (HCT-15; HCT-15, 48 h) was > 100 µM, the LC50 (concentration killing 50% of cells) (HCT-15; HCT-15, 48 h) was > 100 µM and the TGI (HCT-15; HCT-15, 48 h) was > 100 µM. The GI50 [4] was 5.05 µM, the LC50 (concentration killing 50% of cells) [4] was > 100 µM and the TGI [4] was > 100 µM. The “growth inhibition (GI)” value (OVCAR-4) was “Dose-dependent effect”, the “growth inhibition (GI)” value (UO-31) was “Dose-dependent effect” and the GI50 [5] was 2.53 µM. For the same molecule, the LC50 [5] was > 100 µM, the TGI [5] was 70.2 µM and the “growth inhibition (GI)” value (NCI-H23) was “Dose-dependent effect”. For the same molecule, the GI50 (NCI-H23; NCI-H23, 48 h) was 48 µM, the LC50 (NCI-H23; NCI-H23, 48 h) was > 100 µM and the TGI (NCI-H23; NCI-H23, 48 h) was > 100 µM. The “growth inhibition (GI)” value (SF-268) was “Dose-dependent effect”, the GI50 (SF-268; SF-268, 48 h) was 3.71 µM and the LC50 (concentration killing 50% of cells relative to time zero) (SF-268; SF-268, 48 h) was > 100 µM. The TGI (SF-268; SF-268, 48 h) was > 100 µM, the “growth inhibition (GI)” value (A498) was “Dose-dependent effect” and the GI50 (A498; A498, 48 h) was 13.9 µM. The TGI (A498; A498, 48 h) was > 100 µM, the CC50 (A498; A498, 48 h, read-out: LC50 (the source's name)) was > 100 µM and the “growth inhibition (GI)” value (SF-295) was “Dose-dependent effect”. The GI50 (SF-295; SF-295, 48 h) was 3.19 µM, the LC50 (SF-295; SF-295, 48 h) was > 100 µM and the TGI (SF-295; SF-295, 48 h) was 60.2 µM.
